Twelve compounds from ChEMBL document CHEMBL3608250, “Fragment-Based Discovery of Potent and Selective DDR1/2 Inhibitors” (ACS Med Chem Lett, 2015) can be followed below.

Positions count from the first letter of the chain named. Active and inactive are the calls of the source. No cut-off for these calls is given here.

Series [1] addresses T1, Discoidin domain-containing receptor 2 (Homo sapiens, UniProt Q16832).
T1 sequence (Q16832 whole entry): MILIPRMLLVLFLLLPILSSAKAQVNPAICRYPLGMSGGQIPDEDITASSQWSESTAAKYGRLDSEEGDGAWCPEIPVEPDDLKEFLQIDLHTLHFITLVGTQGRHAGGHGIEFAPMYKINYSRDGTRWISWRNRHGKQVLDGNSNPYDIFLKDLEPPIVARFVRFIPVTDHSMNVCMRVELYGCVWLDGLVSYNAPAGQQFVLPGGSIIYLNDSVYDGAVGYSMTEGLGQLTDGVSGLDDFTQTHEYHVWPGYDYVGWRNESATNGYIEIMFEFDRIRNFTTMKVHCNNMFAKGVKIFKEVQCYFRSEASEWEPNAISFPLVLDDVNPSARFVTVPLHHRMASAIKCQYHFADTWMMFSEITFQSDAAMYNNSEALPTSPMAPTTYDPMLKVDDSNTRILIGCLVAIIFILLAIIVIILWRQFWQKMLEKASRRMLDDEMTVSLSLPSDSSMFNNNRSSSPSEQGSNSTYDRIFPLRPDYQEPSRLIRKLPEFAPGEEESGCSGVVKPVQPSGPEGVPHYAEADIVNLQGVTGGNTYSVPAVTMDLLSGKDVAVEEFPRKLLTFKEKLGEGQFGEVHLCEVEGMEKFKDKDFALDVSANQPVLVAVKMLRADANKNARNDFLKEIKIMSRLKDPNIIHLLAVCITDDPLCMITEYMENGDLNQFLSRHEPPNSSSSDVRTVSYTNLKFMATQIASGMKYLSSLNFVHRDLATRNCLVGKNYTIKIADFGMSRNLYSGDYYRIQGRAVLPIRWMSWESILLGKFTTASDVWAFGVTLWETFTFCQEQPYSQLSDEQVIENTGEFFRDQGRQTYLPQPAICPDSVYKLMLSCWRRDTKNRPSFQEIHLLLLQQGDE
The series can be described thus: Inhibition of DDR2 (unknown origin) after 1 hr by time resolved fluorescence method.

The target of series [2] is T2, Mast/stem cell growth factor receptor Kit (Homo sapiens, UniProt P10721). The series can be described thus: Inhibition of c-Kit (unknown origin) using biotinylated HER2 peptide as substrate by time resolved fluorescence method.
Series [3] concerns the target Proto-oncogene tyrosine-protein kinase Src (Homo sapiens) (UniProt P12931). Briefly: Inhibition of c-Src (unknown origin) using biotinylated HER2 peptide as substrate at 10 uM by time resolved fluorescence method.
Series [4] addresses T3, Epithelial discoidin domain-containing receptor 1 (Homo sapiens, UniProt Q08345). Briefly: Inhibition of DDR1 (unknown origin) at 0.0015 uM after 1 hr by time resolved fluorescence method.
The target in series [5] is T3, Epithelial discoidin domain-containing receptor 1. Briefly: Inhibition of DDR1 (unknown origin) after 1 hr by time resolved fluorescence method.
Series [6] in a line: Antiproliferative activity against human NCI-H2286 cells expressing DDR2 mutant after 72 hrs by alamar blue assay. The class given is functional, cell-based. The conditions noted are these: NCI-H2286, 72 h. In general terms: Alamar Blue is a resazurin reagent that responds to reducing activity.
A short description of series [7]: Antiproliferative activity against human HCC366 cells expressing DDR2 mutant after 72 hrs by alamar blue assay. The conditions noted are these: HCC366, 72 h. The class given is functional, cell-based.
Series [8] concerns the target T2, Mast/stem cell growth factor receptor Kit. The settings on record: 0.003 uM.
For series [9] the target is unchanged. Briefly: Inhibition of c-Kit (unknown origin) using biotinylated HER2 peptide as substrate at 10 uM by time resolved fluorescence method.
Series [10] shares this target. The series can be described thus: Inhibition of c-Kit (unknown origin) using biotinylated HER2 peptide as substrate at 3 uM by time resolved fluorescence method.
Series [11] in a line: Half life in Balb/C mouse at 1 mg/kg, iv and 5 mg/kg, po. The class given is ADME, organism-based. The settings on record: in vivo.
Series [12] can be described thus: Volume of distribution at steady state in Balb/C mouse at 1 mg/kg, iv and 5 mg/kg, po. The class given is ADME, organism-based. The conditions noted are these: in vivo, read-out: Vdss.
A short description of series [13]: Oral bioavailability in Balb/C mouse at 5 mg/kg. The class given is ADME, organism-based. The conditions noted are these: in vivo.
Series [14] is described as follows: Clearance in Balb/C mouse at 1 mg/kg, iv and 5 mg/kg, po. In kind it is ADME, organism-based. The settings on record: in vivo.
For series [15], the target named is Proto-oncogene tyrosine-protein kinase Src (Homo sapiens) (UniProt P12931). The series can be described thus: Inhibition of c-Src (unknown origin) using biotinylated HER2 peptide as substrate at 100 uM by time resolved fluorescence method.
Series [16] relates to T4, Discoidin domain-containing receptor 2 (Homo sapiens), Q16832 [I638F].
T4 sequence (whole entry): T1 sequence (Q16832 whole entry) with I638F
Briefly: Inhibition of collagen I-induced DDR2 I638F mutant (unknown origin) phosphorylation expressed in HEK293 cells at 0.1 to 1 uM after 16 hrs by Western blotting. The class given is cell-based. Put shortly: (§1)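 HEK293 cells stably transfected with either wild-type DDR2 or the I638F mutant, giving DDR2 overexpression. Cells were left unstimulated or stimulated with collagen I and treated with compound. DDR2 tyrosine phosphorylation (pY) was read out by immunoblot.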

Series [17] deals with Proto-oncogene tyrosine-protein kinase Src (Homo sapiens) (UniProt P12931). The series can be described thus: Inhibition of c-Src (unknown origin) using biotinylated HER2 peptide as substrate at 3 uM by time resolved fluorescence method.
Series [18] has as its target T1, Discoidin domain-containing receptor 2. Briefly: Inhibition of collagen I-induced DDR2 (unknown origin) phosphorylation expressed in HEK293 cells after 16 hrs by mesoscale discovery assay. The class given is cell-based. In outline:
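HEK293 cells stably transfected to overexpress DDR2 (wild type or I638F mutant lines were generated), then stimulated with collagen I. Tyrosine-phosphorylated DDR2 was measured by MesoScale Discovery immunoassay and an EC50 was derived from the concentration–response.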

The target of series [19] is T5, Discoidin domain-containing receptor 2 (Homo sapiens) (UniProt Q16832).
T5 sequence (whole entry): T1 sequence (Q16832 whole entry)
The series can be described thus: Inhibition of collagen I-induced DDR2 (unknown origin) phosphorylation expressed in HEK293 cells at 0.1 to 1 uM after 16 hrs by Western blotting. In kind it is cell-based. Put shortly: as §1
Background: A western blot detects proteins with antibodies after separation by electrophoresis.

The target in series [20] is T3, Epithelial discoidin domain-containing receptor 1. Briefly: Inhibition of DDR1 (unknown origin) at 0.005 uM after 1 hr by time resolved fluorescence method.
In series [21] the target is T5, Discoidin domain-containing receptor 2 (Homo sapiens). Briefly: Inhibition of DDR2 (unknown origin) at 100 uM after 1 hr by time resolved fluorescence method.

The IC50 is the concentration that inhibits the measured activity by half. As usually defined, the inhibition is how much of the control response was suppressed. The half-life is how long it takes for the measured level to halve. Read a high half-life as slow decline. In general, bioavailability refers to the share of a dose that reaches the circulation, judged against a reference dose that is usually intravenous. Broadly, the EC50 is the concentration needed to bring the measured effect to its halfway point. The low end stands for a more potent agent, the high end for a less potent agent.

T2 sequence (P10721 whole entry): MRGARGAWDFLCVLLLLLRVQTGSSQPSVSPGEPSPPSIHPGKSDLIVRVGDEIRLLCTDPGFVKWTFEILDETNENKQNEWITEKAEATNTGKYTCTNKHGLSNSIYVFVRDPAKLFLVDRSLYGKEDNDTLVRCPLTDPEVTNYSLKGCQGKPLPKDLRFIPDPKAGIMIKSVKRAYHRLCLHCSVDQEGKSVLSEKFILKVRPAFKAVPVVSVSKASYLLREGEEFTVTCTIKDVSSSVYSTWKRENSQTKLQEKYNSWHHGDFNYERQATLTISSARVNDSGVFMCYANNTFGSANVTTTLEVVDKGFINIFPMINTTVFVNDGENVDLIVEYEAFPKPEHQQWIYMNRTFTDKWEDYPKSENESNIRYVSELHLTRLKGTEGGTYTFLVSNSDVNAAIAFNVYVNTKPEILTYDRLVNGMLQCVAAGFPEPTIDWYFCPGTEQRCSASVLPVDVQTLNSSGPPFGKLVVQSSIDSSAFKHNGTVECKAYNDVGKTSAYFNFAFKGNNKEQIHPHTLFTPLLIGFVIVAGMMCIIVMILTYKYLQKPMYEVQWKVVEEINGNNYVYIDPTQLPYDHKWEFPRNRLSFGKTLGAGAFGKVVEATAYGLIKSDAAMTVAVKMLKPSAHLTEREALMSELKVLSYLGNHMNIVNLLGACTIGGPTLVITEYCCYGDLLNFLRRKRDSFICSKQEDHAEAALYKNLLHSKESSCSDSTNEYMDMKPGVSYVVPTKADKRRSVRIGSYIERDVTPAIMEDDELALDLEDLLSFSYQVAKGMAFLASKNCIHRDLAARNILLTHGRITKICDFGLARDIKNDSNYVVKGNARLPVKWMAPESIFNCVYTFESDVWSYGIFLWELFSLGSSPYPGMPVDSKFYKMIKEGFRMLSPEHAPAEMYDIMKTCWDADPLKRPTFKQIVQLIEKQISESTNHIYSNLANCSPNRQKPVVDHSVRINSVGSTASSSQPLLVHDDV
T3 sequence (Q08345 whole entry, the tested form may be a part): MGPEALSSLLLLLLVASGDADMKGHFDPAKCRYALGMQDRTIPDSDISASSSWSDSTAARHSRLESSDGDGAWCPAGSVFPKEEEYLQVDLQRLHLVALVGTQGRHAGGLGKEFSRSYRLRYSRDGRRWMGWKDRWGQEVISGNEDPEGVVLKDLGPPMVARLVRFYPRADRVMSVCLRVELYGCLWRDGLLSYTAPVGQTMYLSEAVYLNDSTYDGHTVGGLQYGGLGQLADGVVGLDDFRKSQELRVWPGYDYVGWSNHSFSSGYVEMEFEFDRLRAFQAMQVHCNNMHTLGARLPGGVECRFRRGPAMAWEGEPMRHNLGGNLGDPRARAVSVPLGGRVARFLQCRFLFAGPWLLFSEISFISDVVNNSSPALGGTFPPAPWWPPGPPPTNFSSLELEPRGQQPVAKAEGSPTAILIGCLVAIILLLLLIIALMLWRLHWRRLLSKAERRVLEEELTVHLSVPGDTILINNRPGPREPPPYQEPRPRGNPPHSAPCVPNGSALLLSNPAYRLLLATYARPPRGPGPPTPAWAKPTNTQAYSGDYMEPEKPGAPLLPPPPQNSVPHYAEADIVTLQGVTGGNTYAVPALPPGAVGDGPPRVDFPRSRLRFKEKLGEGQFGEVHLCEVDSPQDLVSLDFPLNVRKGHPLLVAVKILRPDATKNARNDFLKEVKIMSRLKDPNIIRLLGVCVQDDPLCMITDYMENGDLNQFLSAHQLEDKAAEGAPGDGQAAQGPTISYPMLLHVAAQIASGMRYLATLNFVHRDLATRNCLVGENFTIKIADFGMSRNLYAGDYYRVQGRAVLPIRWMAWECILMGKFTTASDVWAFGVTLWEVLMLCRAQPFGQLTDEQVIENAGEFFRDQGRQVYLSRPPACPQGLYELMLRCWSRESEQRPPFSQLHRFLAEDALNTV
Sequence of Proto-oncogene tyrosine-protein kinase Src (Homo sapiens) (P12931 2-536 limits assumed): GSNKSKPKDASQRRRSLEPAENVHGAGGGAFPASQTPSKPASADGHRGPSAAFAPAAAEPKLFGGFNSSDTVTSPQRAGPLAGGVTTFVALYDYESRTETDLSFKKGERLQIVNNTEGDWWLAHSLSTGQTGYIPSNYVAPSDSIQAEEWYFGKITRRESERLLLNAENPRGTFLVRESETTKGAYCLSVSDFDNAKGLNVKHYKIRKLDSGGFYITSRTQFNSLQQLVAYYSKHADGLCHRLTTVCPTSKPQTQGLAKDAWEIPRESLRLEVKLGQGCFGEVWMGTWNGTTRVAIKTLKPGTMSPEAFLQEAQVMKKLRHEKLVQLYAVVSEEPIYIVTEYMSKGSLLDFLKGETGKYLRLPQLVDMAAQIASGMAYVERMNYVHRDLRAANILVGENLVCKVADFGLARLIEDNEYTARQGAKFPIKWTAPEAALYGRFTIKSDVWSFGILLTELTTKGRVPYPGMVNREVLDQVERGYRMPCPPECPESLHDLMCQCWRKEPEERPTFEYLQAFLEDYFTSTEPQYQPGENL

For the compound `Cc1ccc(CNC(=O)Nc2ccccc2)cc1NC(=O)c1cnc2ccccn12`, the IC50 in [1] was found to be 8.2 nM; in series [2], 9.8 nM. The compound further came in with an inhibition in [3] of 54%.
Consider `Cc1ccc([C@H](C)NC(=O)Nc2cccc(F)c2)cc1NC(=O)c1cnc2ccccn12`, for which the values for the inhibition in series [4] and in series [3] were 54% and 22%, respectively. The IC50 in series [1] was 4.5 nM; in series [2], 140 nM.
Turning to `Cc1ccc([C@H](C)NC(=O)Nc2ccccc2)cc1NC(=O)c1cnc2ccccn12`, the IC50 was 6 nM in series [5], 8.1 nM in series [1] and 310 nM in series [2]. Further, the inhibition in series [3] was 4%.
In the case of `Cc1nc(Nc2ncc(C(=O)Nc3c(C)cccc3Cl)s2)cc(N2CCN(CCO)CC2)n1` [DASATINIB], the inhibition in series [4] worked out at 40%; in series [8] it was 90%. Further, the IC50 in series [6] was 32 nM; in series [7], 29 nM.
Turning to `Cc1ccc([C@@H](C)NC(=O)Nc2ccccc2)cc1NC(=O)c1cnc2ccccn12`, the IC50 came out at 1500 nM in series [5] and 1300 nM in series [1]. Moreover, the inhibition in series [9] was determined as 47%.
With `Cc1ccc([C@H](C)NC(=O)c2cccc(C(F)(F)F)c2)cc1NC(=O)c1cnc2ccccn12`, the figures for the inhibition in series [10], in series [4] and in [3] were 49%, 44% and 48%, respectively. This compound showed an IC50 in series [1] of 5.8 nM. Besides, in series [11], the half-life was 1.4 h. For the same compound, in [12], the Vd was determined as 0.31 L/kg. In [13], this compound gave a bioavailability of 55%. The same compound returned a clearance in series [14] of 2.99 mL/min/kg.
On to `O=C(NCc1cccc(NC(=O)c2cnc3ccccn23)c1)Nc1ccccc1`, for which the inhibition in [15] came out at 63%. Also, the half-maximal inhibitory concentration (IC50) in [5] was 150 nM; in [1], 280 nM; in [2] it was 180 nM.
For `Cc1ccc(CNC(=O)Nc2cccc(F)c2)cc1NC(=O)c1cnc2ccccn12`, the inhibition is 54% in series [4] and 40% in [17]. The IC50 in series [6] was > 10000 nM; in [1], 3.3 nM; in series [2], 19 nM; in series [7], > 10000 nM. The inhibition entry in series [16] and in [19] was “Active” throughout. The compound further showed a half-life in [11] of 0.83 h. The Vd in series [12] was found to be 0.42 L/kg. In addition, the bioavailability in [13] came out at 62%. Moreover, in [18], a half-maximal effect (EC50) was put at 8.7 nM. For the same compound, in series [14], the clearance came out at 7.65 mL/min/kg.
With `CN1CCN(CCOc2cc(OC3CCOCC3)c3c(Nc4c(Cl)ccc5c4OCO5)ncnc3c2)CC1`, the inhibition result in [16] and in series [19] was “Active” in each case.
As for `Cc1ccc([C@H](C)Nc2nc3cc(F)ccc3o2)cc1NC(=O)c1cnc2ccccn12`, the results for the IC50 in [1] and in series [2] were 6.1 nM and 160 nM, respectively. In addition, the inhibition was 59% in series [20] and 52% in series [3]. This compound showed a half-life in series [11] of 1.8 h. In addition, the Vd in series [12] was determined as 1.9 L/kg. In [13], the bioavailability came out at 97%. Moreover, in [14], the clearance is 16.6 mL/min/kg.
`Cc1cn(-c2cc(NC(=O)c3ccc(C)c(Nc4nccc(-c5cccnc5)n4)c3)cc(C(F)(F)F)c2)cn1` [NILOTINIB]: in series [6], the IC50 was 1800 nM. The inhibition result in series [16] and in series [19] was “Active” throughout.
`O=C(NCc1cccnc1)Nc1ccccc1Cl`: the IC50 in series [5] is > 100000 nM. This compound also came in with an inhibition in series [21] of 32%.
